This is an account of results in ChEMBL document CHEMBL2413060, “Synthesis, biological evaluation and molecular docking studies of some pyrimidine derivatives” (2013).

≈ marks a conversion by molar mass, not a printed value.

Assay type in all cases: functional
For one experiment, the system named is UACC-62. Description: Cytotoxicity against human UACC62 cells assessed as growth inhibition at 10 uM. The note with it: read-out: GI. A digest of the protocol:
(§1)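 Single-dose screen in a sixty-cell human tumour line panel; percent growth of treated cells relative to untreated was read and reported as percentage growth inhibition, shown as a mean graph. Compounds meeting the threshold inhibition criteria went on to five-dose testing.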

A further experiment has as its system SK-MEL-2. Briefly: Cytotoxicity against human SK-MEL-2 cells assessed as growth inhibition at 10 uM. The note with it: read-out: GI. A digest of the protocol: (§2)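 Single-dose screen on human tumour cell lines. Growth of treated cells is expressed as percent of untreated growth, plotted as a mean graph, and reported as percent growth inhibition.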
For a further experiment, the system named is T47D. Description: Cytotoxicity against human T47D cells assessed as growth inhibition at 10 uM. The settings on record: read-out: GI. In short, it runs like this:
as §2

For a further experiment, the system named is HOP-92. Description: Cytotoxicity against human HOP92 cells assessed as growth inhibition at 10 uM. The note with it: read-out: GI.
The next experiment relates to SF-295. Description: Cytotoxicity against human SF295 cells assessed as growth inhibition at 10 uM. The note with it: read-out: GI. In short, it runs like this:
as §2

The subject of another experiment is A498. Briefly: Cytotoxicity against human A498 cells assessed as growth inhibition at 10 uM. The settings on record: read-out: GI.
The next experiment relates to Malme-3M. Description: Cytotoxicity against human MALME-3M cells assessed as growth inhibition at 10 uM. The settings on record: read-out: GI.
In another experiment the test system is HOP-62. Briefly: Cytotoxicity against human HOP62 cells assessed as growth inhibition at 10 uM. The settings on record: read-out: GI.
The next experiment relates to IGROV-1. Briefly: Cytotoxicity against human IGROV1 cells assessed as growth inhibition at 10 uM. The note with it: read-out: GI.
The test system of a further experiment is NCI-H522. Briefly: Cytotoxicity against human NCI-H522 cells assessed as growth inhibition at 10 uM. The settings on record: read-out: GI. A digest of the protocol: as §2
In experiment [1] the test system is Pseudomonas aeruginosa. Briefly: Antibacterial activity against Pseudomonas aeruginosa ATCC 9027 assessed as diameter of inhibition zone at 1 mg/ml after 24 hrs by cup diffusion method (reference value: 16 mm). The note with it: ATCC 9027, 24 h, read-out: DIZ.
The nature of experiment [2]: Cytotoxicity against human EKVX cells assessed as growth inhibition at 10 uM. The note with it: read-out: GI.
For experiment [3], the system named is Pseudomonas aeruginosa. Briefly: Antibacterial activity against Pseudomonas aeruginosa ATCC 9027 after 24 hrs by two-fold serial dilution method. The settings on record: ATCC 9027, 24 h. A digest of the protocol:
(§3)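 Two-fold serial broth dilution in sterile nutrient broth at 500, 250, 125, 62.5, 31.25, 15.63, 7.82 and 3.91 µg/ml, with dimethylformamide ≤2.5%. Organisms were pre-grown 24 h in broth, and 0.1 ml inoculum was added per 5 ml tube. Tubes were incubated at 37°C, 24 h for bacteria and 48 h for fungi. MIC was taken as the lowest concentration giving no turbidity.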

For another experiment, the system named is TK-10. Description: Cytotoxicity against human TK10 cells assessed as growth inhibition at 10 uM. The settings on record: read-out: GI. In short, it runs like this: as §1
For the next experiment, the system named is SR. Description: Cytotoxicity against human SR cells assessed as growth inhibition at 10 uM. The settings on record: read-out: GI. In short, it runs like this:
as §2

The subject of the next experiment is BT-549. Briefly: Cytotoxicity against human BT549 cells assessed as growth inhibition at 10 uM. The note with it: read-out: GI.
A further experiment relates to SNB-75. Briefly: Cytotoxicity against human SNB75 cells assessed as growth inhibition at 10 uM. The settings on record: read-out: GI. A digest of the protocol:
as §2

In another experiment the test system is Hs-578T. Briefly: Cytotoxicity against human Hs578T cells assessed as growth inhibition at 10 uM. The note with it: read-out: GI.
In another experiment the test system is MCF7. Description: Cytotoxicity against human MCF7 cells assessed as growth inhibition at 10 uM. The note with it: read-out: GI. A digest of the protocol: as §2
Experiment [4] concerns Shigella flexneri. Description: Antibacterial activity against Shigella flexneri ATCC 15391 assessed as diameter of inhibition zone at 1 mg/ml after 24 hrs by cup diffusion method (reference value: 17 mm). The note with it: ATCC 15391, 24 h, read-out: DIZ.
In a further experiment the test system is Staphylococcus aureus. Briefly: Antibacterial activity against Staphylococcus aureus ATCC 6538P assessed as diameter of inhibition zone at 1 mg/ml after 24 hrs by cup diffusion method (reference value: 15 mm). The note with it: read-out: DIZ.
In the next experiment the test system is PC-3. Description: Cytotoxicity against human PC3 cells assessed as growth inhibition at 10 uM. The note with it: read-out: GI. In short, it runs like this:
as §2

For another experiment, the system named is Candida albicans. Description: Antifungal activity against Candida albicans ATCC 2091 assessed as diameter of inhibition zone at 1 mg/ml after 48 hrs by cup diffusion method (reference value: 22 mm). The settings on record: ATCC 2091, 48 h, read-out: DIZ.
Experiment [5] concerns Pseudomonas aeruginosa. Briefly: Antibacterial activity against Pseudomonas aeruginosa ATCC 9027 after 24 hrs by two-fold serial dilution method relative to ofloxacin.
The test system of experiment [6] is Shigella flexneri. Briefly: Antibacterial activity against Shigella flexneri ATCC 15391 after 24 hrs by two-fold serial dilution method. The settings on record: ATCC 15391, 24 h. A digest of the protocol:
as §3

The next experiment relates to NCI/ADR-RES. Briefly: Cytotoxicity against human NCI/ADR-RES cells assessed as growth inhibition at 10 uM. The note with it: read-out: GI. A digest of the protocol:
as §2

The next experiment deals with NCI-H23. Briefly: Cytotoxicity against human NCI-H23 cells assessed as growth inhibition at 10 uM. The note with it: read-out: GI. A digest of the protocol: as §2
In experiment [7] the test system is Shigella flexneri. Description: Antibacterial activity against Shigella flexneri ATCC 15391 after 24 hrs by two-fold serial dilution method relative to ofloxacin.
A further experiment deals with K562. Description: Cytotoxicity against human K562 cells assessed as growth inhibition at 10 uM. The settings on record: read-out: GI.
A further experiment concerns RPMI-8226. Briefly: Cytotoxicity against human RPMI8226 cells assessed as growth inhibition at 10 uM. The note with it: read-out: GI. In short, it runs like this:
as §2

The next experiment relates to RXF 393. Description: Cytotoxicity against human RXF393 cells assessed as growth inhibition at 10 uM. The settings on record: read-out: GI. A digest of the protocol: as §2
A further experiment relates to OVCAR-8. Briefly: Cytotoxicity against human OVCAR8 cells assessed as growth inhibition at 10 uM. The settings on record: read-out: GI. A digest of the protocol: as §2
The test system of the next experiment is UO-31. Description: Cytotoxicity against human UO31 cells assessed as growth inhibition at 10 uM. The note with it: read-out: GI. In short, it runs like this: as §1

Usually MIC stands for the lowest concentration found to suppress growth. Low readings indicate inhibition by little substance, high ones a need for much substance. With `N#Cc1c(N2CCOCC2)nc(=S)[nH]c1-c1ccccc1`, the inhibition of growth at 10 µM came to 56.4% in the experiment with UACC-62; 58.2% in the experiment with SK-MEL-2; 62.7% in the experiment on T47D; 107% in the experiment with HOP-92; 45.5% in the experiment with SF-295; 86.3% with A498. Moreover, the inhibition of growth at 10 µM with Malme-3M came out at 104%; in the experiment on HOP-62, 48.7%; in the experiment with IGROV-1, 70.9%; in the experiment on NCI-H522, 40.4%; in experiment [2], 43.2%; in the experiment with TK-10, 42.4%. Also, the inhibition of growth at 10 µM was found to be 46.9% in the experiment on SR; 42.3% with BT-549; 84.9% in the experiment with SNB-75; 73.2% in the experiment with Hs-578T; 43.4% in the experiment with MCF7; 53% in the experiment on PC-3. Further, the zone of inhibition at 1000 µg/mL in the experiment on Pseudomonas aeruginosa [1] stood at 18 mm; in the experiment with Shigella flexneri [4], 17 mm; in the experiment on Staphylococcus aureus, 15 mm; in the experiment with Candida albicans, 22 mm. In the experiment on Pseudomonas aeruginosa [3], the MIC came out at 125 mg/L (≈ 419 µM).
As to `N#Cc1c(N2CCCCC2)nc(=S)[nH]c1-c1ccccc1`, the inhibition of growth at 10 µM with HOP-92 was found to be 44.5%; in the experiment on Malme-3M it was 48.7%; in the experiment on NCI/ADR-RES, 75.8%; in the experiment on NCI-H23, 81.2%; in the experiment with SR, 44.6%. Besides, the Activity in the experiment with Pseudomonas aeruginosa [5] and in the experiment with Shigella flexneri [7] was 60% throughout. The MIC against Shigella flexneri [6] came out at 125 mg/L (≈ 422 µM). Further, the zone of inhibition at 1000 µg/mL with Pseudomonas aeruginosa [1] was found to be 16 mm; with Shigella flexneri [4], 20 mm; in the experiment with Staphylococcus aureus it was 15 mm; with Candida albicans it was 22 mm.
Turning to `Cn1c(N2CCOCC2)nc(-c2ccc([N+](=O)[O-])cc2)c(C#N)c1=O`, the inhibition of growth at 10 µM came to 44.3% in the experiment on HOP-92; 41.8% with K562; 39.7% with RPMI-8226; 40.1% in the experiment with IGROV-1; 47.7% in the experiment with RXF 393. Besides, the zone of inhibition at 1000 µg/mL with Pseudomonas aeruginosa [1] came out at 16 mm; with Shigella flexneri [4], 17 mm; in the experiment with Staphylococcus aureus, 15 mm; with Candida albicans, 22 mm.
As for `Cn1c(N2CCN(Cc3ccccc3)CC2)nc(-c2ccccc2)c(C#N)c1=O`, the inhibition of growth at 10 µM in the experiment with OVCAR-8 came to 54.6%; in the experiment with UO-31, 49.1%. Also, the zone of inhibition at 1000 µg/mL in the experiment on Pseudomonas aeruginosa [1] worked out at 18 mm; with Shigella flexneri [4], 17 mm; in the experiment with Staphylococcus aureus, 17 mm; with Candida albicans, 22 mm. Also, the lowest concentration to inhibit growth in the experiment with Pseudomonas aeruginosa [3] (MIC) was 125 mg/L (≈ 324 µM).
